Laboratory results taken from ChEMBL document CHEMBL3994609, “Model-Based Discovery of Synthetic Agonists for the Zn2+-Sensing G-Protein-Coupled Receptor 39 (GPR39) Reveals Novel Biological Functions” (J Med Chem, 2017).
In brackets after ≈: the same amount, converted by molar mass. Activity calls are given as the source filed them. The calls are words filed in the database; no cut-off is given here.

Legend:
[1] = target: T1, G-protein coupled receptor 39 (Homo sapiens, UniProt O43194); assay: Agonist activity at human GPR39 expressed in HEK293 cells co-expressing Galphaq assessed as myo-[2-3H]inositol phosphate accumulation measured after 75 mins by scintillation proximity assay; type: functional, cell-based
T1 sequence (O43194 whole entry): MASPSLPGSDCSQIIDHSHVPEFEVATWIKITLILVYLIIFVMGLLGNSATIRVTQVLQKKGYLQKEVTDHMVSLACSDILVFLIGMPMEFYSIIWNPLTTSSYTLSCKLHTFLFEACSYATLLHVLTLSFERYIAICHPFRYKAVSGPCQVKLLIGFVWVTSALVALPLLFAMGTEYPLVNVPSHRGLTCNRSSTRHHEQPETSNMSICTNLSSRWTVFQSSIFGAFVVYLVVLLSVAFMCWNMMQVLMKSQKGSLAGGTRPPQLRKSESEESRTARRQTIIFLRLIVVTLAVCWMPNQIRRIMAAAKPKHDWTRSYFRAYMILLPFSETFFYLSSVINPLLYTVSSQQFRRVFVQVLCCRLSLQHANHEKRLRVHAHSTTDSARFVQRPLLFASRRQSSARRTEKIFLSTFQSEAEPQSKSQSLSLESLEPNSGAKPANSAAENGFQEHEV

[2] = target: T2, G-protein coupled receptor 39 (Mus musculus, UniProt Q5U431); assay: Agonist activity at mouse GPR39 expressed in HEK293 cells co-expressing Galphaq assessed as myo-[2-3H]inositol phosphate accumulation measured after 75 mins by scintillation proximity assay; type: functional, cell-based
T2 sequence (Q5U431 whole entry): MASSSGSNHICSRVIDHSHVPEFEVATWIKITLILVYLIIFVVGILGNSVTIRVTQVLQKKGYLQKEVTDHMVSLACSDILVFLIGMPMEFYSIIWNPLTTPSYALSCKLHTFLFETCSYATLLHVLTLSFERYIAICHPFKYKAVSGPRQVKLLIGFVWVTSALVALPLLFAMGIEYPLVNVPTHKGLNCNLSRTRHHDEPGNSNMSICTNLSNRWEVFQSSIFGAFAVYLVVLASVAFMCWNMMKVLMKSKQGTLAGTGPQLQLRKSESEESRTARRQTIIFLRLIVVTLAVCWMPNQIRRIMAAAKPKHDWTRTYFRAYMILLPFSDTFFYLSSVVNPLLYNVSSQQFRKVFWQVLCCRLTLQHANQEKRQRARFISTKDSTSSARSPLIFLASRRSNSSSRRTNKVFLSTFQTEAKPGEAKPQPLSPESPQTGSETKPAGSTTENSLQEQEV

[3] = target: T2, G-protein coupled receptor 39; assay: Agonist activity at mouse GPR39 expressed in HEK293 cells co-expressing Galphaq assessed as myo-[2-3H]inositol phosphate accumulation in presence of 10 uM Zn2+ measured after 75 mins by scintillation proximity assay; type: functional, cell-based
[4] = target: T3, G-protein coupled receptor 39 (Homo sapiens) (UniProt O43194); assay: Agonist activity at GPR39 (unknown origin) expressed in COS7 cells co-expressing Galphas assessed as increase in intracellular cAMP level measured after 30 mins by chemiluminescence assay; type: functional, cell-based
T3 sequence (whole entry): T1 sequence (O43194 whole entry)

[5] = target: T3, G-protein coupled receptor 39 (Homo sapiens); assay: (§1) Agonist activity at GPR39 (unknown origin) expressed in COS7 cells co-expressing Galphas assessed as increase in intracellular cAMP level in presence of 3 uM Zn2+ measured after 30 mins by chemiluminescence assay; type: functional, cell-based
[6] = target: T1, G-protein coupled receptor 39; assay: as §1; type: functional, cell-based
[7] = target: Motilin receptor (Homo sapiens) (UniProt O43193); assay: Agonist activity at human motilin receptor (412 residues) assessed as myo-[2-3H]inositol phosphate accumulation measured after 75 mins by scintillation proximity assay; type: functional
[8] = Apparent permeability from apical to basolateral side in human Caco2 cells by LC-MS/MS analysis; type: ADME, cell-based; conditions: Caco-2
[9] = Intrinsic clearance in human liver microsomes assessed per mg protein at 3 uM measured after 45 mins by LC-MS/MS analysis; type: ADME, microsome; conditions: read-out: CLH
[10] = Half life in human liver microsomes at 3 uM measured by LC-MS/MS analysis; type: ADME, microsome
[11] = target: T4, C-C chemokine receptor type 1 (Homo sapiens) (UniProt P32246); assay: Agonist activity at full length human CCR1 assessed as myo-[2-3H]inositol phosphate accumulation measured after 75 mins by scintillation proximity assay; type: functional
T4 sequence (whole entry): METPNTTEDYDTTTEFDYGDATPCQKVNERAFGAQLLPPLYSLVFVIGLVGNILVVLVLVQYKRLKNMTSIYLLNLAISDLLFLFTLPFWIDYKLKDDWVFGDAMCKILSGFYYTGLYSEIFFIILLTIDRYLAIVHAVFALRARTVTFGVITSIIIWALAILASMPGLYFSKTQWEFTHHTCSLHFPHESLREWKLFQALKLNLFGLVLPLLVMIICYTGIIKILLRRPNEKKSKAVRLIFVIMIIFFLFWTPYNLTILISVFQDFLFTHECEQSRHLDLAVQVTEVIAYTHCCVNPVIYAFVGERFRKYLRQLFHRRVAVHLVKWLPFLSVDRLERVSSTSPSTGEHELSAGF

[12] = target: Motilin receptor (Homo sapiens) (UniProt O43193); assay: Agonist activity at human motilin receptor (412 residues) assessed as myo-[2-3H]inositol phosphate accumulation in presence of 10 uM Zn2+ measured after 75 mins by scintillation proximity assay; type: functional
[13] = target: Neuromedin-U receptor 2 (Homo sapiens) (UniProt Q9GZQ4); assay: Agonist activity at human NMU2 receptor assessed as myo-[2-3H]inositol phosphate accumulation in presence of 10 uM Zn2+ measured after 75 mins by scintillation proximity assay; type: functional
[14] = target: C-C chemokine receptor type 5 (Macaca mulatta) (UniProt P61813); assay: Agonist activity at full length monkey CCR5 assessed as myo-[2-3H]inositol phosphate accumulation in presence of 10 uM Zn2+ measured after 75 mins by scintillation proximity assay; type: functional
[15] = system: Primary gastric mucosal cell; assay: Induction of CGRP-induced somatostatin release in primary gastric mucosal cells isolated from GPR39 deficient C57BL/6 mouse at 1 uM in presence of 10 uM of Zn2+ measured after 4 hrs by radioimmunoassay; type: functional, cell-based
Summary of the method: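 Primary gastric mucosal cells from GPR39-KO mice, day after preparation, exposed to ligands (1 μM, 10 μM Zn2+) in triplicate for 4 h; supernatant somatostatin measured by in-house RIA and expressed as percent of medium-alone secretion; 10 nM CGRP used as a comparator stimulus; n=2.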

[16] = target: T5, G-protein coupled receptor 39 (Mus musculus) (UniProt Q5U431); assay: Agonist activity at GPR39 in primary gastric mucosal cells isolated from C57BL/6 mouse assessed as myo-[2-3H]inositol phosphate accumulation in presence of 10 uM Zn2+ measured after 75 mins by scintillation proximity assay; type: functional
T5 sequence (whole entry): T2 sequence (Q5U431 whole entry)
Summary of the method: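 Primary murine gastric mucosal cell cultures stimulated with ligand plus 10 μM Zn2+; inositol phosphate turnover read out as for the transfected-cell IP accumulation assay.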

[17] = Aqueous solubility of the compound in phosphate buffered saline at pH 7.0 at 10 mM by turbidimetric method
[18] = target: T5, G-protein coupled receptor 39 (Mus musculus); assay: Agonist activity at GPR39 in primary gastric mucosal cells isolated from C57BL/6 mouse assessed as inhibition of basal ghrelin secretion at 1 uM in presence of 10 uM of Zn2+ measured after 4 hrs by ELISA relative to basal level

Sequence of Motilin receptor (Homo sapiens) (O43193 whole entry): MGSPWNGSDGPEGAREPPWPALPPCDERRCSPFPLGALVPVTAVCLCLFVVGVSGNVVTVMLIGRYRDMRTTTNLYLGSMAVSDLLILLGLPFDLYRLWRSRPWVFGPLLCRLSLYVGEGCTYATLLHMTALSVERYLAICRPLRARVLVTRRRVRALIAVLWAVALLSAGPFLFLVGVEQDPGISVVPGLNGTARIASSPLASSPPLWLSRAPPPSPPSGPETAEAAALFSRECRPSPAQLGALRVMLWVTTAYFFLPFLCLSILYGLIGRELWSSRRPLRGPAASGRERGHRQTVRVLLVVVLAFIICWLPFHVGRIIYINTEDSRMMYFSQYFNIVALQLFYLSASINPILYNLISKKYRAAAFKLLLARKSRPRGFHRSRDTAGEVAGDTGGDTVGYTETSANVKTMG
Sequence of Neuromedin-U receptor 2 (Homo sapiens) (Q9GZQ4 whole entry): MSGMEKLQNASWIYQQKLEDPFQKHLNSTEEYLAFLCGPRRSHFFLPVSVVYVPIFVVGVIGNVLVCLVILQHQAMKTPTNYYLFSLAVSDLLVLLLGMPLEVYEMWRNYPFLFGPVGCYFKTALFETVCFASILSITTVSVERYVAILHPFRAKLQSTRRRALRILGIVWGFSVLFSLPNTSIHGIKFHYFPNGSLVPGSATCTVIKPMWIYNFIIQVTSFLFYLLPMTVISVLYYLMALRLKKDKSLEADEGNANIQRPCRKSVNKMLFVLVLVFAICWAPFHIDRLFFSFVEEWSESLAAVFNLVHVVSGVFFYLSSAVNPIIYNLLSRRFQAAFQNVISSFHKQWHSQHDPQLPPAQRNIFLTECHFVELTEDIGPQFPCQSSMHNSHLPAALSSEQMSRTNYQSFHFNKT

EC50 [1]: 280 nM
EC50 [2]: 180 nM
EC50 [3]: 5 nM
Activity [4]: inactive
Activity [5]: Dose-dependent effect
EC50 [6]: 17 nM
Activity [7]: inactive
Papp A→B [8]: 25 ×10⁻⁶ cm/s
microsomal CLint at 3 µM [9]: 23.7 µL/min/mg
half-life at 3 µM [10]: 58 min
Activity [11]: inactive
Activity [12]: inactive
Activity [13]: inactive
Activity [14]: inactive
Activity [16]: Dose-dependent effect
solubility kinetic at 10000 µM [17]: 65 µM (≈ 25.9 µg/mL)
inhibition [18]: 79%
SMILES: Cc1nn(-c2ncnc3nc[nH]c23)c2c1C(c1ccc(F)cc1Cl)CC(=O)N2 (stereo not drawn)
Activity [15]: inactive
